Laboratory results: ChEMBL document CHEMBL2331221, “Potent elastase inhibitors from cyanobacteria: structural basis and mechanisms mediating cytoprotective and anti-inflammatory effects in bronchial epithelial cells” (J Med Chem, 2013)
Active and inactive are the calls of the source. The calls are words filed in the database; no cut-off is given here.

Legend:
[1] = Antiproteolytic activity against elastase (unknown origin); parameters: species or system Homo sapiens
Procedure, shortened: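 Inhibitor in DMSO pre-incubated with elastase in Tris-HCl pH 8.0 for 15 min at room temperature. Reaction started with N-succinyl-Ala-Ala-Ala-p-nitroanilide (2 mM in the added substrate solution). Absorbance at 405 nm read every 30 s. Activity is the initial slope of each progress curve, as percent of the uninhibited reaction.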

[2] = biological target: T1, Neutrophil elastase (Homo sapiens) (UniProt P08246); conditions: BEAS2B, 100 uM
T1 sequence (whole entry): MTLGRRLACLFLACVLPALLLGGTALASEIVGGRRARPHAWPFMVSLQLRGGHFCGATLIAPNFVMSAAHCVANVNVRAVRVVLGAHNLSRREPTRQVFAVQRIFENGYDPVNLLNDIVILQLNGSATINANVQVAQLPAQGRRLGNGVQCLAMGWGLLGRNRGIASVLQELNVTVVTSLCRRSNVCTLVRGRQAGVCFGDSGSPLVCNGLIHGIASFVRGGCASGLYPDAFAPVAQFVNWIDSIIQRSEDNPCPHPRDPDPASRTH

[3] = Inhibition of human pancreatic chymotrypsin assessed as proteolysis using N-succinyl-Ala-Ala-Pro-Phe-p-nitroanilide substrate incubated for 30 mins prior to substrate addition
[4] = Inhibition of bovine pancreatic chymotrypsin assessed as proteolysis using N-succinyl-Gly-Gly-Phe-p-nitroanilide substrate incubated for 30 mins prior to substrate addition; parameters: species or system Bos taurus
[5] = biological target: T1, Neutrophil elastase (Homo sapiens); conditions: BEAS2B, 100 uM; remark: listed apart in the source
[6] = biological target: T1, Neutrophil elastase (Homo sapiens); conditions: BEAS2B, 100 uM; remark: listed apart in the source
[7] = Inhibition of porcine pancreatic elastase assessed as proteolysis using N-succinyl-Ala-Ala-Ala-p-nitroanilide substrate incubated for 15 mins prior to substrate addition measured every 30 seconds; parameters: species or system Sus scrofa
Homo sapiens = species: Homo sapiens; assay: Inhibition of human pancreatic chymotrypsin assessed as proteolysis using N-succinyl-Ala-Ala-Pro-Phe-p-nitroanilide substrate incubated at 10 uM for 30 mins prior to substrate addition; parameters: scale not given: the % may be the effect or the level left
Procedure, shortened: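 Pancreatic chymotrypsin, bovine at 100 μg/mL or human at 50 μg/mL; reaction buffer, enzyme and inhibitor (DMSO) incubated 30 min at room temperature, then substrate added (bovine: N-succinyl-Gly-Gly-Phe-pNA; human: N-succinyl-Ala-Ala-Pro-Phe-pNA). Absorbance read at 405 nm; activity from reaction slope relative to solvent control.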

Row | SMILES | IC50 [3] | Activity (Homo sapiens) | also measured
1 | C/C=C1\NC(=O)[C@@H](NC(=O)[C@@H](NC(=O)[C@H](C)NC(C)=O)C(C)C)[C@@H](C)OC(=O)[C@H](C(C)C)NC(=O)[C@H](Cc2ccc(O)cc2)N(C)C(=O)[C@H](Cc2ccccc2)N2C(=O)[C@H](CC[C@H]2O)NC1=O [LYNGBYASTATIN 8] | – | – | IC50 [1]: 120 nM
2 | CC(C)(C)C(=O)Oc1ccc(S(=O)(=O)Nc2ccccc2C(=O)NCC(=O)O)cc1 | > 10 µM | 55.1% | inhibition [2]: Active; IC50 [4]: 4.08 µM; inhibition [5]: Active; inhibition [6]: Active; IC50 [7]: 2810 nM
3 | C/C=C1\NC(=O)[C@@H](NC(=O)[C@@H](NC(=O)[C@@H](COS(=O)(=O)O)OC)C(C)C)[C@@H](C)OC(=O)[C@H](C(C)C)NC(=O)[C@H](Cc2ccccc2)N(C)C(=O)[C@H](Cc2ccccc2)N2C(=O)[C@H](CC[C@H]2O)NC1=O [symplostatin 6] | > 10 µM | 90.6% | –
4 | C/C=C1\NC(=O)[C@@H](NC(=O)[C@@H](NC(=O)[C@@H](COS(=O)(=O)O)OC)C(C)C)[C@@H](C)OC(=O)[C@H](C(C)C)NC(=O)[C@H](Cc2ccc(O)cc2)N(C)C(=O)[C@H](Cc2ccccc2)N2C(=O)[C@H](CC[C@H]2O)NC1=O [symplostatin 9] | > 10 µM | 73.9% | –
5 | C/C=C1\NC(=O)[C@@H](NC(=O)[C@H](CCc2ccc(O)cc2)NC(=O)[C@H](C)NC(=O)[C@H](O)COS(=O)(=O)O)[C@@H](C)OC(=O)[C@H](C(C)C)NC(=O)[C@H](Cc2ccc(O)cc2)N(C)C(=O)[C@H](Cc2ccccc2)N2C(=O)[C@H](CC[C@H]2O)NC1=O [LYNGBYASTATIN 4] | > 10 µM | 72.2% | –
6 | C/C=C1\NC(=O)[C@@H](NC(=O)[C@@H](NC(=O)[C@@H](COS(=O)(=O)O)OC)[C@@H](C)CC)[C@@H](C)OC(=O)[C@H]([C@H](C)CC)NC(=O)[C@H](Cc2ccc(O)cc2)N(C)C(=O)[C@H](Cc2ccccc2)N2C(=O)[C@H](CC[C@H]2O)NC1=O [symplostatin 10] | > 10 µM | 79.4% | –
7 | C/C=C1\NC(=O)[C@@H](NC(=O)[C@@H](NC(=O)[C@@H](COS(=O)(=O)O)OC)C(C)C)[C@@H](C)OC(=O)[C@H]([C@H](C)CC)NC(=O)[C@H](Cc2ccc(O)cc2)N(C)C(=O)[C@H](Cc2ccccc2)N2C(=O)[C@H](CC[C@H]2O)NC1=O [symplostatin 8] | > 10 µM | 69% | –
8 | C/C=C1\NC(=O)[C@@H](NC(=O)[C@@H](NC(=O)[C@@H](COS(=O)(=O)O)OC)[C@@H](C)CC)[C@@H](C)OC(=O)[C@H]([C@H](C)CC)NC(=O)[C@H](Cc2ccccc2)N(C)C(=O)[C@H](Cc2ccccc2)N2C(=O)[C@H](CC[C@H]2O)NC1=O [symplostatin 7] | > 10 µM | 70.7% | –
9 | C/C=C1\NC(=O)[C@@H](NC(=O)[C@@H](NC(=O)[C@H](C)NC(=O)CCC)C(C)C)[C@@H](C)OC(=O)[C@H](C(C)C)NC(=O)[C@H](Cc2ccc(O)cc2)N(C)C(=O)[C@H](Cc2ccccc2)N2C(=O)[C@H](CC[C@H]2O)NC1=O [LYNGBYASTATIN 9] | – | – | IC50 [1]: 120 nM
